Assays:
[1] = Volume of distribution at steady state in Sprague-Dawley rat at 1 mg/kg, iv by LC-MS/MS analysis; type: ADME, organism-based; settings: in vivo
Outline: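 Male Sprague-Dawley rats (350–400 g) received the monotartrate salt in 10:10:80 DMSO/Tween 80/water at 1 mg ml⁻¹, 1 mg kg⁻¹ i.v. or 2 mg kg⁻¹ p.o. Peripheral whole blood was sampled at 5, 15 and 30 min and 1, 2, 4, 6 and 8 h after dosing.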

[2] = AUCt in Sprague-Dawley rat at 1 mg/kg, iv by LC-MS/MS analysis; type: ADME, organism-based; settings: in vivo
Outline: (§1)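 Whole blood (250 μL) drawn via jugular vein cannula, n = 3. The iv route was sampled at 5, 15 and 30 min and 1, 2, 4, 8 and 24 h; the oral route at 15 and 30 min and 1, 2, 4, 8 and 24 h. LC-MS/MS quantitation.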

[3] = Cmax in Sprague-Dawley rat at 5 mg/kg, po by LC-MS/MS analysis; type: ADME, organism-based; set-up: dose 5 mg/kg, route oral; settings: in vivo
[4] = AUCt in Sprague-Dawley rat at 5 mg/kg, po by LC-MS/MS analysis; type: ADME, organism-based; settings: in vivo; outline: as §1
[5] = Oral bioavailability in Sprague-Dawley rat at 5 mg/kg by LC-MS/MS analysis; type: ADME, organism-based; settings: in vivo
[6] = AUCt in C57B16 mouse at 3 mg/kg, iv by LC-MS/MS analysis; type: ADME, organism-based; settings: in vivo
[7] = Volume of distribution at steady state in C57B16 mouse at 3 mg/kg, iv by LC-MS/MS analysis; type: ADME, organism-based; settings: in vivo
[8] = Cmax in C57B16 mouse at 10 mg/kg, po by LC-MS/MS analysis; type: ADME, organism-based; set-up: dose 10 mg/kg, route oral; settings: in vivo
[9] = AUCt in C57B16 mouse at 10 mg/kg, po by LC-MS/MS analysis; type: ADME, organism-based; settings: in vivo
[10] = Oral bioavailability in C57B16 mouse at 10 mg/kg by LC-MS/MS analysis; type: ADME, organism-based; settings: in vivo
[11] = Ratio of drug uptake in Sprague-Dawley rat brain to plasma at 5 mg/kg, po after 1 hr by LC-MS/MS analysis; type: ADME, organism-based
Outline: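 Fasted male rats (n = 2) received the monotartrate salt orally at 5 mg kg⁻¹. Plasma, brain and CSF levels were measured 1 h after dosing, and the ratio was taken from mean values.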

[12] = Solubility of the compound at pH 7.4; type: physicochemical; settings: buffer
[13] = Cmax in Sprague-Dawley rat at 2 mg/kg, po by LC-MS/MS analysis; type: ADME, organism-based; set-up: dose 2 mg/kg, route oral; settings: in vivo
Outline: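 Male Sprague-Dawley rats (350–400 g) given monotartrate salt as 1 mg ml⁻¹ solution in 10:10:80 DMSO/Tween 80/water, 1 mg kg⁻¹ i.v. or 2 mg kg⁻¹ p.o.; peripheral whole blood sampled at 5, 15, 30 min and 1, 2, 4, 6, 8 h; concentrations by LC-MS/MS.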

[14] = AUC (0 to infinity) in Sprague-Dawley rat at 1 mg/kg, iv by LC-MS/MS analysis; type: ADME, organism-based; set-up: dose 1 mg/kg, route intravenous, time infinity; settings: in vivo
[15] = Oral bioavailability in Sprague-Dawley rat at 2 mg/kg by LC-MS/MS analysis; type: ADME, organism-based; settings: in vivo
[16] = AUC (0 to infinity) in Sprague-Dawley rat at 2 mg/kg, po by LC-MS/MS analysis; type: ADME, organism-based; set-up: dose 2 mg/kg, time infinity, route oral; settings: in vivo
Outline: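 Male Sprague-Dawley rats (350–400 g) dosed orally as the monotartrate salt, a 1 mg ml⁻¹ solution in 10:10:80 DMSO/Tween 80/water (v/v/v). Peripheral whole blood sampled at 5, 15 and 30 min and 1, 2, 4, 6 and 8 h post-dose. Concentrations measured by LC-MS/MS.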

[17] = Ratio of drug uptake in C57B16 mouse brain to plasma at 10 mg/kg, ip after 30 mins by LC-MS/MS analysis; type: ADME, organism-based; settings: 0.5 h
Outline: (§2)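 C57Bl6 mice (n = 6) were given the monotartrate salt i.p. at 10 mg kg⁻¹ (1 mg ml⁻¹ in DMSO/Tween 80/water 1:1:8). Plasma (EDTA) and brain were taken at 30 and 120 min. Brain homogenate was precipitated with acetonitrile, levels were measured by LC-MS/MS, and values were derived by noncompartmental fitting.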

[18] = Ratio of drug uptake in C57B16 mouse brain to plasma at 10 mg/kg, ip after 120 mins by LC-MS/MS analysis; type: ADME, organism-based; settings: 2 h; outline: as §2

Row | Compound | Vdss [1] [L/kg] | AUCt [2] [ng·h/mL] | Cmax [3] [ng/mL] | AUCt [4] [ng·h/mL] | F [5] [%] | AUCt [6] [ng·h/mL] | Vdss [7] [L/kg] | Cmax [8] [ng/mL] | AUCt [9] [ng·h/mL] | F [10] [%] | BPR [11] | solubility [12] [µM] | Cmax [13] [ng/mL] | AUC [14] [ng·min/mL] | F [15] [%] | AUC [16] [ng·min/mL] | BPR [17] | BPR [18]
1 | CCc1cc(F)c2nc(N3CCC(NC4CCOCC4)CC3)c(-c3nc(C)no3)c(C)c2c1.O=C(O)C(O)C(O)C(=O)O | 13.8 | 153 | 39.1 | 232 | 30.2 | 725 | 7.72 | 80.9 | 265 | 12 | 2.2 | 74 |  |  |  |  |  | 
2 | Cc1ccc2nc(N3CCC(NC4CCOCC4)CC3)c(-c3nc(C)no3)cc2c1.O=C(O)C(O)C(O)C(=O)O | 12.95 |  |  |  |  |  |  |  |  |  |  |  | 110.16 | 12740 | 20 | 1705 | 2.9 | 3.8

Source: ChEMBL document CHEMBL4422661, “Design and Synthesis of a Novel and Selective Kappa Opioid Receptor (KOR) Antagonist (BTRX-335140)” (J Med Chem, 2019)
